Experiment: Toxicity liver stage against HepG2, at 10uM
Type: cell-based
Design: test concentration 10 uM, cell line HepG2-A16-CD81EGFP
Conditions: human, HepG2-A16-CD81EGFP cells; read-out: INHIBITION
Outline: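 Uninfected HepG2-A16-CD81EGFP cells, 3 × 10^3 per well, 1536-well, plated on prespotted compound at 10 μM final, parasite-free screening media added to match infected plates; puromycin 10 μM positive, DMSO 0.5% negative; run in parallel with 48 h PbLuc assay at 37 °C, 5% CO2; viability by CellTiter-Glo luminescence, normalized to controls.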

## CN(C)C1CCN(C(=O)c2cccc(S(=O)(=O)NCC3(C)COC3)c2)C1 (stereo unspecified)
  cytotoxicity at 10 µM: -9.22%

## Cc1ccsc1CCNC(C)C(=O)NC1CCCC1 (stereo unspecified)
  cytotoxicity at 10 µM: -4.44%

## O=C1CCCN1CCc1noc(-c2ccsc2)n1
  cytotoxicity at 10 µM: 8.35%

## CN1CSC[C@H]1C(=O)N1CCN(Cc2cccc(F)c2)CC1
  cytotoxicity at 10 µM: -6.92%

## COCC[C@]1(O)CCN(C(=O)CCc2cnn(C)c2)C[C@H]1C
  cytotoxicity at 10 µM: 1.72%

## CC(C)CC(NC(=O)c1cc(-c2cccn2C)n[nH]1)c1ncnn1C (stereo unspecified)
  cytotoxicity at 10 µM: -3.08%

## CC(C)NC(=O)Nc1ccc(-c2nc3c([nH]2)CCNC3)cc1
  cytotoxicity at 10 µM: -3.5%

## CC(C)NC(=O)CNC(C)COc1ccccc1 (stereo unspecified)
  cytotoxicity at 10 µM: -5.66%

## CCC(CNC(=O)c1cc(CC(C)C)nn1C)N(C)CC (stereo unspecified)
  cytotoxicity at 10 µM: -5.99%

## Cc1ccc(C)c2c1NC(=O)C2CC(=O)O (stereo unspecified)
  cytotoxicity at 10 µM: 28.4%

## CSc1ccc(CN2CCn3nc(CNC(C)=O)cc3C2)cc1
  cytotoxicity at 10 µM: 17.4%

## COc1ccccc1[C@@H]1CN(CC2CCC2)C[C@H]1C(=O)O
  cytotoxicity at 10 µM: -1.02%

## CSc1ccc2c(C)cc(N[C@@H](C)CO)nc2c1
  cytotoxicity at 10 µM: -1.07%

## COCC1CCN(C(=O)c2cc(-c3ccco3)nc3c(Cl)cccc23)C1 (stereo unspecified)
  cytotoxicity at 10 µM: 1.12%

## CCn1c(Cn2ccnc2)nnc1C1CCN(Cc2ccc(C)o2)CC1
  cytotoxicity at 10 µM: -2.28%

## CC(C)(O)CCc1cccc(C(=O)N2CCC3(CCO3)CC2)c1
  cytotoxicity at 10 µM: -0.864%

## CNCc1n[nH]c(=O)n1-c1ccccc1Oc1ccccc1
  cytotoxicity at 10 µM: -4.88%

## CC(=O)c1ccc(F)cc1-c1cc(NCCO)nc2[nH]ccc12
  cytotoxicity at 10 µM: -5.72%

## CN(Cc1n[nH]c2c1CCCCC2)C(=O)c1cc(-c2cccn2C)n[nH]1
  cytotoxicity at 10 µM: 3.02%

## O=C(Cc1ccc(CO)cc1)N1CCN(CC2CC2)[C@@H]2CS(=O)(=O)C[C@@H]21
  cytotoxicity at 10 µM: -14.2%

## Nc1nc2c(c(NCc3nc(-c4ccncc4)n[nH]3)n1)CCCC2
  cytotoxicity at 10 µM: -0.0554%

## CCN(C)CC(C)Cn1cnc(-c2ccccc2)c1-c1cncn1CC (stereo unspecified)
  cytotoxicity at 10 µM: 1.33%

## O=C(O)[C@@H]1CN(C(=O)CSCC2CC2)C[C@H]1c1ccccn1
  cytotoxicity at 10 µM: 5.35%

## CCn1c(N)nc2cc(C(=O)N3CCN(c4ccncc4)CC3)cnc21
  cytotoxicity at 10 µM: -8.3%

## CCn1c(C)nnc1SCCNC(=O)CC1CCc2ccccc21 (stereo unspecified)
  cytotoxicity at 10 µM: -1.26%

## CN(c1ccc(-c2nc(C3CC3)no2)cn1)C1CCOCC1
  cytotoxicity at 10 µM: -10.8%

## O=c1c2cccc(C(F)(F)F)c2ncn1CCN1CCNCC1
  cytotoxicity at 10 µM: -3.21%

## Cc1ccc(CSc2nc(N)cc(NCC(=O)N3CCNCC3)n2)cc1
  cytotoxicity at 10 µM: -4.62%

## CC(C)Cn1cncc1-c1nc2c([nH]1)CC(C)(C)CNC2=O
  cytotoxicity at 10 µM: -1.41%

## COCCN1CC2(CCCN(c3ncnc4[nH]cnc34)C2)CCC1=O (stereo unspecified)
  cytotoxicity at 10 µM: -3.68%

## CNc1ncc(CN(C)Cc2cc3n(n2)CCNC3)cn1
  cytotoxicity at 10 µM: -5.71%

## COc1cccc2c(=O)n(CCN3CCNCC3)cnc12
  cytotoxicity at 10 µM: 0.623%

## Cc1ccc2nc(-c3nc4c([nH]3)CCCNC4=O)cn2c1
  cytotoxicity at 10 µM: 4.42%

## O=C1N(C2CCCCC2)CCCC12CCN(S(=O)(=O)c1cccnc1)C2 (stereo unspecified)
  cytotoxicity at 10 µM: 6%

## COc1c(C2CCCN2C(=O)CCNc2ncccn2)c(C)nn1C (stereo unspecified)
  cytotoxicity at 10 µM: -5.1%

## CCOCCCn1c(NC(=O)c2cnc(C)cn2)nc2ccccc21
  cytotoxicity at 10 µM: -18.7%

## c1ccc2oc(CN3CCCC3c3noc(C4CC4)n3)nc2c1 (stereo unspecified)
  cytotoxicity at 10 µM: -4.04%

## CN(C)CC1CN(Cc2nnc(C(C)(C)C)o2)CCO1 (stereo unspecified)
  cytotoxicity at 10 µM: -4.17%

## Cc1cnn(CC2CN(CC(=O)Nc3cc(C)no3)CCO2)c1 (stereo unspecified)
  cytotoxicity at 10 µM: -6.13%

## Cn1cc(-c2nc(CN3CCCCC3Cn3cncn3)cs2)cn1 (stereo unspecified)
  cytotoxicity at 10 µM: -17.4%

## Cc1ccc(-c2ncc(C(=O)NCCNC(=O)C3CC3)s2)c(C)c1
  cytotoxicity at 10 µM: -23.8%

## CCOc1ccc(C(=O)N2CCCC2c2c(C)nn(C)c2OC)cn1 (stereo unspecified)
  cytotoxicity at 10 µM: 2.63%

## Cc1ccc(N2CCCC(NCc3c(C)noc3C)C2)nn1 (stereo unspecified)
  cytotoxicity at 10 µM: -5.88%

## O=C(c1cc(F)ccc1F)C1CCN(C(=O)c2ccco2)CC1
  cytotoxicity at 10 µM: 3.15%

## Cc1nc(CN2CCCC(N(C)Cc3nc(CC(C)C)no3)C2)no1 (stereo unspecified)
  cytotoxicity at 10 µM: 5.35%

## O=C(c1ccccn1)N1CCOC2(COCCN(Cc3cc[nH]n3)C2)C1 (stereo unspecified)
  cytotoxicity at 10 µM: 0.0227%

## Cc1nc(COC[C@@H]2CC[C@H]3[C@H](CCN3c3ccccn3)O2)cs1
  cytotoxicity at 10 µM: 4.06%

## CC1c2ncc(CNC(=O)C3CC3)n2CCN1Cc1ccccn1 (stereo unspecified)
  cytotoxicity at 10 µM: 8.18%

## CCN1CC[C@@]2(C(=O)N(C)C)CCN(S(=O)(=O)c3ccccc3)CC[C@@H]12
  cytotoxicity at 10 µM: 1.26%

## Cc1cccc(CN2CCc3ncnc(N4CCN(C)CC4)c3CC2)n1
  cytotoxicity at 10 µM: -145%

## COCc1nn(CC2CC2)c2c1CN(Cc1cncn1C)CC2
  cytotoxicity at 10 µM: 3.94%

## COc1cccc(C=CCCN2CCN(S(C)(=O)=O)CC2)c1
  cytotoxicity at 10 µM: -1.62%

## CC(=O)c1ccc(C(=O)N2C[C@H]3CC[C@@H](C2)N(CC2CCC2)C3)s1
  cytotoxicity at 10 µM: -5.79%

## CN1C(=O)[C@@H]2CC[C@H]1CN(C(=O)c1nnc3n1CCCCC3)C2
  cytotoxicity at 10 µM: -6.34%

## CN(C)C(c1ccccn1)C1CCC(CNC(=O)C2CC2)CC1 (stereo unspecified)
  cytotoxicity at 10 µM: 6.6%

## COCCN1C(=O)[C@@H]2CC[C@H]1CN(C(=O)COc1ccc(F)c(Cl)c1)C2
  cytotoxicity at 10 µM: -0.447%

— ChEMBL document CHEMBL4513216, “Probing the Open Global Health Chemical Diversity Library for Multistage-Active Starting Points for Next-Generation Antimalarials” (ACS Infect Dis, 2020)
